From ChEMBL document CHEMBL1156952, “Synthesis and biological evaluations of novel bendazac lysine analogues as potent anticataract agents” (Bioorg Med Chem Lett, 2010)

Tests used:
[1] = Aqueous solubility of the compound; assay type: physicochemical; conditions: water (aqueous)
[2] = Anticataract activity against FeCl3/H2O2-induced cataract in rabbit lens assessed as absence of opacificaion at 0.5 mM treated 1 hr before FeCl3/H2O2 challenge measured after 24 hrs; assay type: functional, Oryctolagus cuniculus, Lens of camera-type eye
[3] = Anticataract activity against FeCl3/H2O2-induced cataract in rabbit lens assessed as slight degree of opacificaion at 0.5 mM treated 1 hr before FeCl3/H2O2 challenge measured after 24 hrs; assay type: functional, Oryctolagus cuniculus, Lens of camera-type eye
[4] = Anticataract activity against FeCl3/H2O2-induced cataract in rabbit lens assessed as middle degree of opacificaion at 0.5 mM treated 1 hr before FeCl3/H2O2 challenge measured after 24 hrs; assay type: functional, Oryctolagus cuniculus, Lens of camera-type eye
[5] = Anticataract activity against FeCl3/H2O2-induced cataract in rabbit lens assessed as extensive mature nuclear opacity at 0.5 mM treated 1 hr before FeCl3/H2O2 challenge measured after 24 hrs; assay type: functional, Oryctolagus cuniculus, Lens of camera-type eye
[6] = Anticataract activity against FeCl3/H2O2-induced cataract in rat lens assessed as absence of opacificaion at 0.5 mM treated 1 hr before FeCl3/H2O2 challenge measured after 24 hrs; assay type: functional, Lens of camera-type eye
Summary of the method: (§1)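 Isolated rat lenses were cultured in DMEM and challenged with FeCl3 (0.02%) plus H2O2 (0.5%). Compounds were added at 0.5 mM to the medium of transparent lenses, with a challenged, untreated control. Lenses were scored as the percentage at each opacification grade (−, +, ++, +++).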

[7] = Anticataract activity against FeCl3/H2O2-induced cataract in rat lens assessed as slight degree of opacificaion at 0.5 mM treated 1 hr before FeCl3/H2O2 challenge measured after 24 hrs; assay type: functional, Lens of camera-type eye; summary of the method: as §1
[8] = Anticataract activity against FeCl3/H2O2-induced cataract in rat lens assessed as middle degree of opacificaion at 0.5 mM treated 1 hr before FeCl3/H2O2 challenge measured after 24 hrs; assay type: functional, Lens of camera-type eye; summary of the method: as §1
[9] = Anticataract activity against FeCl3/H2O2-induced cataract in rat lens assessed as extensive mature nuclear opacity at 0.5 mM treated 1 hr before FeCl3/H2O2 challenge measured after 24 hrs; assay type: functional, Lens of camera-type eye; summary of the method: as §1
Oryctolagus cuniculus [10] = organism: Oryctolagus cuniculus; experiment: Induction of water-solvent protein level in rabbit lens homogenates at 5 mM (Rvb= 7.40 +/-0.73 mg/mL); assay type: functional, tissue-based; conditions: Lens of camera-type eye
Summary of the method: (§2)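 Rabbit lenses were cultured in DMEM under FeCl3 (0.02%) plus H2O2 (2%) challenge, with compound at 5, 10 or 15 mM in the medium. Each group's lenses were then homogenized. Water-soluble protein, total antioxidant capacity and malondialdehyde were each measured in the homogenate with a reagent kit.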

Oryctolagus cuniculus [11] = organism: Oryctolagus cuniculus; experiment: Induction of total-antioxidant capacity level in rabbit lens homogenates at 5 mM (Rvb= 0.04 u/mg); assay type: functional, tissue-based; conditions: Lens of camera-type eye; summary of the method: as §2
Oryctolagus cuniculus [12] = organism: Oryctolagus cuniculus; experiment: Reduction of malondialdehyde level in rabbit lens homogenates at 5 mM (Rvb= 0.46 +/-0.27 nmol/mg); assay type: functional, tissue-based; conditions: Lens of camera-type eye; summary of the method: as §2
[13] = Anticataract activity against FeCl3/H2O2-induced cataract in rabbit lens assessed as absence of opacificaion at 10 mM treated 1 hr before FeCl3/H2O2 challenge measured after 24 hrs; assay type: functional, Oryctolagus cuniculus, Lens of camera-type eye
[14] = Anticataract activity against FeCl3/H2O2-induced cataract in rabbit lens assessed as slight degree of opacificaion at 10 mM treated 1 hr before FeCl3/H2O2 challenge measured after 24 hrs; assay type: functional, Oryctolagus cuniculus, Lens of camera-type eye
[15] = Anticataract activity against FeCl3/H2O2-induced cataract in rabbit lens assessed as middle degree of opacificaion at 10 mM treated 1 hr before FeCl3/H2O2 challenge measured after 24 hrs; assay type: functional, Oryctolagus cuniculus, Lens of camera-type eye
[16] = Anticataract activity against FeCl3/H2O2-induced cataract in rabbit lens assessed as extensive mature nuclear opacity at 10 mM treated 1 hr before FeCl3/H2O2 challenge measured after 24 hrs; assay type: functional, Oryctolagus cuniculus, Lens of camera-type eye
[17] = Anticataract activity against FeCl3/H2O2-induced cataract in rabbit lens assessed as absence of opacificaion at 5 mM treated 1 hr before FeCl3/H2O2 challenge measured after 24 hrs; assay type: functional, Oryctolagus cuniculus, Lens of camera-type eye
[18] = Anticataract activity against FeCl3/H2O2-induced cataract in rabbit lens assessed as slight degree of opacificaion at 5 mM treated 1 hr before FeCl3/H2O2 challenge measured after 24 hrs; assay type: functional, Oryctolagus cuniculus, Lens of camera-type eye
[19] = Anticataract activity against FeCl3/H2O2-induced cataract in rabbit lens assessed as middle degree of opacificaion at 5 mM treated 1 hr before FeCl3/H2O2 challenge measured after 24 hrs; assay type: functional, Oryctolagus cuniculus, Lens of camera-type eye
[20] = Anticataract activity against FeCl3/H2O2-induced cataract in rabbit lens assessed as extensive mature nuclear opacity at 5 mM treated 1 hr before FeCl3/H2O2 challenge measured after 24 hrs; assay type: functional, Oryctolagus cuniculus, Lens of camera-type eye
[21] = Anticataract activity against FeCl3/H2O2-induced cataract in rabbit lens assessed as absence of opacificaion at 15 mM treated 1 hr before FeCl3/H2O2 challenge measured after 24 hrs; assay type: functional, Oryctolagus cuniculus, Lens of camera-type eye
[22] = Anticataract activity against FeCl3/H2O2-induced cataract in rabbit lens assessed as slight degree of opacificaion at 15 mM treated 1 hr before FeCl3/H2O2 challenge measured after 24 hrs; assay type: functional, Oryctolagus cuniculus, Lens of camera-type eye
[23] = Anticataract activity against FeCl3/H2O2-induced cataract in rabbit lens assessed as middle degree of opacificaion at 15 mM treated 1 hr before FeCl3/H2O2 challenge measured after 24 hrs; assay type: functional, Oryctolagus cuniculus, Lens of camera-type eye
[24] = Anticataract activity against FeCl3/H2O2-induced cataract in rabbit lens assessed as extensive mature nuclear opacity at 15 mM treated 1 hr before FeCl3/H2O2 challenge measured after 24 hrs; assay type: functional, Oryctolagus cuniculus, Lens of camera-type eye

## O=C(O)COc1nn(Cc2ccccc2)c2ccccc12 [BENDAZAC]
[1]
  solubility: < 1000 µg/mL

## O=C([O-])C(Oc1nn(Cc2ccccc2)c2ccccc12)C(=O)[O-].[Na+].[Na+]
[1]
  solubility: 3000 µg/mL
[2]
  Activity: 0%
[3]
  Activity: 60%
[4]
  Activity: 40%
[5]
  Activity: 0%
[6]
  Activity: 0%
[7]
  Activity: 80%
[8]
  Activity: 20%
[9]
  Activity: 0%

## N[C@@H](Cc1c[nH]cn1)C(=O)O.O=C(O)C(Oc1nn(Cc2cccc(F)c2)c2ccccc12)C(=O)O
[1]
  solubility: 56600 µg/mL

## Cc1ccc(Cn2nc(OC(C(=O)[O-])C(=O)[O-])c3ccccc32)cc1.[Na+].[Na+]
[1]
  solubility: < 1000 µg/mL

## O=C(O)C(Oc1nn(Cc2cccc(Cl)c2)c2ccccc12)C(=O)O
[1]
  solubility: < 1000 µg/mL

## O=C(O)C(Oc1nn(Cc2ccccc2)c2ccccc12)C(=O)O
[1]
  solubility: < 1000 µg/mL

## O=C([O-])C(Oc1nn(Cc2cccc(F)c2)c2ccccc12)C(=O)[O-].[Na+].[Na+]
[1]
  solubility: 3200 µg/mL
[2]
  Activity: 0%
[3]
  Activity: 80%
[4]
  Activity: 20%
[5]
  Activity: 0%
[6]
  Activity: 0%
[7]
  Activity: 60%
[8]
  Activity: 35%
[9]
  Activity: 5%

## Cc1ccc(Cn2nc(OC(C(=O)O)C(=O)O)c3ccccc32)cc1.N[C@@H](Cc1c[nH]cn1)C(=O)O
[1]
  solubility: 71000 µg/mL

## O=C(O)COc1nn(Cc2ccccc2)c2ccccc12
Oryctolagus cuniculus [10]
  WSP level: 9.34 mg/mL
Oryctolagus cuniculus [11]
  T-AOC level: 0.17 U/mg
Oryctolagus cuniculus [12]
  MDA level: 0.22 nmol/mg

## NCCCC[C@H](N)C(=O)O.O=C(O)C(Oc1nn(Cc2cccc(Cl)c2)c2ccccc12)C(=O)O
[1]
  solubility: 195000 µg/mL
[2]
  Activity: 0%
[3]
  Activity: 0%
[4]
  Activity: 35%
[5]
  Activity: 65%
[6]
  Activity: 0%
[7]
  Activity: 55%
[8]
  Activity: 30%
[9]
  Activity: 15%

## N[C@@H](Cc1c[nH]cn1)C(=O)O.O=C(O)C(Oc1nn(Cc2ccccc2)c2ccccc12)C(=O)O
[1]
  solubility: 180000 µg/mL
[2]
  Activity: 0%
[3]
  Activity: 65%
[4]
  Activity: 35%
[5]
  Activity: 0%
[6]
  Activity: 0%
[7]
  Activity: 85%
[8]
  Activity: 15%
[9]
  Activity: 0%
[13]
  Activity: 90%
[14]
  Activity: 10%
[15]
  Activity: 0%
[16]
  Activity: 0%
[17]
  Activity: 30%
[18]
  Activity: 70%
[19]
  Activity: 0%
[20]
  Activity: 0%
[21]
  Activity: 100%
[22]
  Activity: 0%
[23]
  Activity: 0%
[24]
  Activity: 0%

## O=C([O-])C(Oc1nn(Cc2cccc(F)c2)c2ccccc12)C(=O)[O-].[K+].[K+]
[1]
  solubility: 2400 µg/mL

## O=C([O-])C(Oc1nn(Cc2ccc(Cl)cc2)c2ccccc12)C(=O)[O-].[K+].[K+]
[1]
  solubility: < 1000 µg/mL

## O=C([O-])C(Oc1nn(Cc2cccc(Cl)c2)c2ccccc12)C(=O)[O-].[Na+].[Na+]
[1]
  solubility: 1200 µg/mL
